Data: ChEMBL document CHEMBL1143020, “Antimalarial activity of 1-aryl-3,3-dialkyltriazenes” (2007)

Legend:
Assay type in all cases: functional
Plasmodium berghei [1] = experiment: Antimalarial activity as parasitaemia after 7 days against Plasmodium berghei NK65 infected JCL-ICR mice (Mus musculus) at 100 mg/kg
Summary of the method: (§1)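 Female mice aged 4–5 weeks, 5 per group, were infected ip on day 0 with 0.2 mL of 1:100 donor blood in saline (3.3×10^6 parasitized erythrocytes). 100 mg/kg was given twice, at 2 and 48 h post-infection, in 5% gum arabic/saline (solids) or corn oil (oils). Tail-blood thin smears on days 3, 7 and 14 were methanol-fixed and Giemsa-stained (2%, 2 h). % infected erythrocytes was counted microscopically.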

Plasmodium berghei [2] = experiment: Antimalarial activity as parasitaemia after 3 days against Plasmodium berghei NK65 infected JCL-ICR mice (Mus musculus) at 100 mg/kg; summary of the method: as §1
Mus musculus [3] = experiment: Survival rate in Plasmodium berghei NK65 infected JCL-ICR mice (Mus musculus) at 100 mg/kg body weight after 14 days; details: 336 h
Summary of the method: (§2)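 Female JCL-ICR mice (4–5 weeks), 5 per group, were infected i.p. on day 0 with 0.2 mL of a 1:100 saline dilution of donor-mouse blood (3.3×10^6 parasitized erythrocytes). Triazenes were dosed at 100 mg/kg in 5% gum arabic or corn oil, and chloroquine at 50 mg/kg, twice, at 2 and 48 h post-infection. Controls got 5% gum arabic. Mice were monitored daily, with survival rate at day 14.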

Plasmodium berghei [4] = experiment: Antimalarial activity as parasitaemia after 14 days against Plasmodium berghei NK65 infected JCL-ICR mice (Mus musculus) at 100 mg/kg; summary of the method: as §1
Plasmodium berghei [5] = experiment: Antimalarial activity as parasitaemia after 14 days against Plasmodium berghei NK65 infected JCL-ICR mice (Mus musculus) at 50 mg/kg
Summary of the method: (§3)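 Chloroquine reference arm: 5 female mice aged 4–5 weeks per group, infected ip on day 0 with 0.2 mL of 1:100 diluted donor blood (3.3×10^6 parasitized erythrocytes). 50 mg/kg was given at 2 and 48 h post-infection. On days 7 and 14, tail-blood smears were methanol-fixed and stained with 2% Giemsa for 2 h, and % parasitized erythrocytes was scored by microscopy.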

Plasmodium berghei [6] = experiment: Antimalarial activity as parasitaemia after 7 days against Plasmodium berghei NK65 infected JCL-ICR mice (Mus musculus) at 50 mg/kg; summary of the method: as §3
Mus musculus [7] = experiment: Survival rate in Plasmodium berghei NK65 infected JCL-ICR mice (Mus musculus) at 50 mg/kg body weight after 14 days; details: 336 h; summary of the method: as §2

Structure (SMILES)	Activity (Plasmodium berghei [1]) [%]	Activity (Plasmodium berghei [2]) [%]	survival at 100 mg/kg (Mus musculus [3]) [%]	Activity (Plasmodium berghei [4]) [%]	Activity (Plasmodium berghei [5]) [%]	Activity (Plasmodium berghei [6]) [%]	survival at 50 mg/kg (Mus musculus [7]) [%]
Cc1cccc(C)c1/N=N/N(C)C	53.9	1.7	0	–	–	–	–
Cc1cc(C)c(/N=N/N(C)C)c(C)c1	12.4	4.4	40	73.3	–	–	–
Cc1cc(C)c(/N=N/N2CCCC2)c(C)c1	38.5	4.1	60	74.6	–	–	–
CN(C)/N=N/c1ccc(C(F)(F)F)cc1	17.6	4.8	80	67.9	–	–	–
FC(F)(F)c1ccc(/N=N/N2CCCC2)cc1	66.3	2.9	0	–	–	–	–
CCN(CC)CCCC(C)Nc1ccnc2cc(Cl)ccc12 (configuration not stated) [CHLOROQUINE]	–	–	–	–	8.5	<1	100
CN(C)/N=N/c1ccc(Cl)cc1	27	4.8	60	62.5	–	–	–
Cc1cccc(C)c1/N=N/N1CCCCC1	76.4	4.2	0	–	–	–	–
CN(C)/N=N/c1ccc(F)cc1	53.5	1.7	20	60.4	–	–	–
FC(F)(F)c1ccc(/N=N/N2CCCCC2)cc1	44.6	2.3	0	–	–	–	–
Cc1cccc(C)c1/N=N/N1CCCC1	54.6	5.6	40	81.7	–	–	–
Cc1cc(C)c(/N=N/N2CCCCC2)c(C)c1	76.4	4.2	0	–	–	–	–
